Reference: PMC6955414 (British Journal of Clinical Pharmacology, 2019)
Like-named read-outs stand apart in the source and are kept apart here.

Tests used:
[1] = format: in vivo, human; conditions: for AUC0–inf, geometric mean / Cmax, geometric mean / AUC_% Extrap / CL/F / Cmax / T1/2 / Tmax / Vz/F / median Tmax: single 200 μg s.c.; for AUC_% Extrap / CL/F / Cmax / T1/2 / Tmax / Vz/F: mean ± SD
Method in brief: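 Open-label phase I study in renally impaired and matched normal-function adults (CLcr ≥90 mL/min), with or without T2DM. A single abdominal s.c. injection was given at 08:00, followed by a standard breakfast. […] Parameters came from noncompartmental analysis; log-transformed AUC0–inf ratios to the normal group were given with 90% CI.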

Safety evaluation = format: in vivo, human
Method in brief: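 Single abdominal s.c. 200 μg dose given fasting on day 1. Monitoring covered adverse events, vital signs, physical examination, fasting venous glucose, blood and urine routine, blood biochemistry and 12-lead ECG. Assessments were at 24, 144, 312 and 720 h post-dose. The safety set comprised all dosed subjects with post-dose safety data.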

[2] = cited from earlier work
[3] = Mild impairment (n=8), single 200 μg s.c.
[4] = Moderate impairment (n=8), single 200 μg s.c.
[5] = Normal renal function (n=10), single 200 μg s.c.
[6] = all groups (26 subjects), single 200 μg s.c.

Polyethylene glycol loxenatide [PEX168]
AUC0–inf, geometric mean ([1]; Mild impairment (n=8)): 16 500 h^*ng/mL | Cmax, geometric mean ([1]; Mild impairment (n=8)): 48.5 ng/mL | AUC_% Extrap ([1]; Mild renal impairment, n=8): 3.49 ± 1.32% | CL/F ([1]; Mild renal impairment, n=8): 0.0136 ± 0.00657 L/h | Cmax ([1]; Mild renal impairment, n=8): 54.1 ± 29.7 ng/mL | T1/2 ([1]; Mild renal impairment, n=8): 117 ± 16.5 h | Tmax ([1]; Mild renal impairment, n=8): 123 ± 15.4 h | Vz/F ([1]; Mild renal impairment, n=8): 2.28 ± 1.09 L | AUC0–inf, geometric mean ([1]; Moderate impairment (n = 7)): 29 200 h^*ng/mL | Cmax, geometric mean ([1]; Moderate impairment (n = 7)): 73.1 ng/mL | AUC_% Extrap ([1]; Moderate renal impairment, n=7): 6.92 ± 1.75% | CL/F ([1]; Moderate renal impairment, n=7): 0.00711 ± 0.0022 L/h | Cmax ([1]; Moderate renal impairment, n=7): 78.1 ± 35.9 ng/mL | T1/2 ([1]; Moderate renal impairment, n=7): 163 ± 14.7 h | Tmax ([1]; Moderate renal impairment, n=7): 144 ± 33.9 h | Vz/F ([1]; Moderate renal impairment, n=7): 1.69 ± 0.61 L | AUC0–inf, geometric mean ([1]; Normal (n = 8)): 14 600 h^*ng/mL | Cmax, geometric mean ([1]; Normal (n = 8)): 56.6 ng/mL | CL/F ([1]; Normal renal function, n=8): 0.0140 ± 0.00298 L/h | Tmax ([1]; Normal renal function, n=8): 114 ± 45.8 h | Vz/F ([1]; Normal renal function, n=8): 2.44 ± 0.56 L | median Tmax ([1]; mild impairment group): 120 h | Cmax, geometric mean ratio normal vs mild ([1]; mild impairment relative to normal renal function, 90%CI 61.5–119): 85.6% | AUC0–inf, geometric mean ratio normal vs mild ([1]; mild impairment relative to normal renal function, 90%CI 82.1–156): 113% | AUC0–inf increase compared to the normal group ([1]; mild renal impairment): 13.1% | Cmax reduction compared to the normal group ([1]; mild renal impairment): 14.3% | median Tmax ([1]; moderate impairment group): 144 h | Cmax, geometric mean ratio normal vs moderate ([1]; moderate impairment relative to normal renal function, 90%CI 91.7–182): 129% | AUC0–inf, geometric mean ratio normal vs moderate ([1]; moderate impairment relative to normal renal function, 90%CI 144–280): 201% | AUC0–inf increase compared to the normal group ([1]; moderate renal impairment): 100.7% | Cmax increase compared to the normal group ([1]; moderate renal impairment): 29.1% | median Tmax ([1]; normal group): 96 h | Treatment-emergent AE: Abdominal discomforts, % (Safety evaluation; [3]): 0% | Treatment-emergent AE: Acute kidney injury, % (Safety evaluation; [3]): 0% | Treatment-emergent AE: Anaemia, % (Safety evaluation; [3]): 0% | Treatment-emergent AE: Bloating, % (Safety evaluation; [3]): 25% | Treatment-emergent AE: Hiccup, % (Safety evaluation; [3]): 12.5% | Treatment-emergent AE: Increased white blood cell count, % (Safety evaluation; [3]): 0% | Treatment-emergent AE: Nausea, % (Safety evaluation; [3]): 50% | Treatment-emergent AE: Oropharyngeal discomfort, % (Safety evaluation; [3]): 12.5% | Treatment-emergent AE: Overall AEs, % (Safety evaluation; [3]): 87.5% | Treatment-emergent AE: Retching, % (Safety evaluation; [3]): 0% | Treatment-emergent AE: Vomiting, % (Safety evaluation; [3]): 50% | Treatment-emergent AE: Abdominal discomforts, % (Safety evaluation; [4]): 0% | Treatment-emergent AE: Acute kidney injury, % (Safety evaluation; [4]): 12.5% | Treatment-emergent AE: Anaemia, % (Safety evaluation; [4]): 12.5% | Treatment-emergent AE: Bloating, % (Safety evaluation; [4]): 0% | Treatment-emergent AE: Hiccup, % (Safety evaluation; [4]): 12.5% | Treatment-emergent AE: Increased white blood cell count, % (Safety evaluation; [4]): 12.5% | Treatment-emergent AE: Nausea, % (Safety evaluation; [4]): 62.5% | Treatment-emergent AE: Oropharyngeal discomfort, % (Safety evaluation; [4]): 0% | Treatment-emergent AE: Overall AEs, % (Safety evaluation; [4]): 87.5% | Treatment-emergent AE: Retching, % (Safety evaluation; [4]): 12.5% | Treatment-emergent AE: Vomiting, % (Safety evaluation; [4]): 50% | Treatment-emergent AE: Abdominal discomforts, % (Safety evaluation; [5]): 10% | Treatment-emergent AE: Acute kidney injury, % (Safety evaluation; [5]): 0% | Treatment-emergent AE: Anaemia, % (Safety evaluation; [5]): 0% | Treatment-emergent AE: Bloating, % (Safety evaluation; [5]): 50% | Treatment-emergent AE: Hiccup, % (Safety evaluation; [5]): 0% | Treatment-emergent AE: Increased white blood cell count, % (Safety evaluation; [5]): 0% | Treatment-emergent AE: Nausea, % (Safety evaluation; [5]): 20% | Treatment-emergent AE: Oropharyngeal discomfort, % (Safety evaluation; [5]): 0% | Treatment-emergent AE: Overall AEs, % (Safety evaluation; [5]): 70% | Treatment-emergent AE: Retching, % (Safety evaluation; [5]): 0% | Treatment-emergent AE: Vomiting, % (Safety evaluation; [5]): 0% | AE: gastrointestinal disorders, subjects (Safety evaluation; [6]): 80.8% | AE: laboratory tests, subjects (Safety evaluation; [6]): 42.3% | AE: metabolism and nutrition disorders, subjects (Safety evaluation; [6]): 42.3% | Treatment-emergent AE: gastrointestinal disorders, subjects (Safety evaluation; all groups, single 200 μg s.c., including nausea, vomiting and bloating): 80.8% | Tolerability (Safety evaluation; single dose of 200 μg, patients with mild-to-moderate renal impairment): well tolerated

exenatide
in vivo half-life [2]: 2 to 3 h
